Measured values reported in ChEMBL document CHEMBL4689842, “EUbOPEN Chemogenomics Library wave 1” (2021).

Tested on: U2OS
Assay: Multiplex assay against U2OS
Type: toxicity, cell-based
Settings: human
How it was run: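 Live cells carried four stains from seeding: Hoechst33342, BioTracker Green Microtubule Cytoskeleton Dye, MitoTracker Red and Annexin V Alexa Fluor 680. They were imaged on a CQ1 microscope at 37°C and 5% CO2 after compound addition. Using CellPathfinder machine-learning gating, cells were split into Hoechst high-intensity objects or normal cells, normal cells into healthy, pyknosed or fragmented nuclei, and pyknosed cells into mitotic or apoptotic; tubulin, mitochondrial-mass and membrane-permeability phenotypes are per cents of healthy-nucleus cells.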

[1] = 12 h, 1 µM, compound concentration 1 uM, replicate 1
[2] = 12 h, 1 µM, compound concentration 1 uM, replicate 2
[3] = 12 h, 10 µM, compound concentration 10 uM, replicate 1
[4] = 12 h, 10 µM, compound concentration 10 uM, replicate 2
[5] = 24 h, 1 µM, compound concentration 1 uM, replicate 1
[6] = 24 h, 1 µM, compound concentration 1 uM, replicate 2
[7] = 24 h, 10 µM, compound concentration 10 uM, replicate 1
[8] = 24 h, 10 µM, compound concentration 10 uM, replicate 2
[9] = 48 h, 1 µM, compound concentration 1 uM, replicate 1
[10] = 48 h, 1 µM, compound concentration 1 uM, replicate 2
[11] = 48 h, 10 µM, compound concentration 10 uM, replicate 1
[12] = 48 h, 10 µM, compound concentration 10 uM, replicate 2

## Cc1nc(N2CC[C@H](O)C2)ncc1-c1cc(C(F)(F)F)cc2[nH]ncc12
[1]
  Population Apoptotic (%): 25%
  Population Fragmented Nuclei (%): 2%
  Population Healthy Nuclei (%): 93%
  Population Hoechst High Intensity Objects (%): 3%
  Population Membrane Permeable-Phenotype (%): 6%
  Population Mitochondria Different-Phenotype (%): 24%
  Population Mitotic Cells (%): 75%
  Population Normal (%): 96%
  Population Pyknosed Nuclei (%): 4%
  Population Tubulin-Different-Phenotype (%): 22%
  Total Cell Count: 181
[2]
  Population Apoptotic (%): 14%
  Population Fragmented Nuclei (%): 4%
  Population Healthy Nuclei (%): 89%
  Population Hoechst High Intensity Objects (%): 11%
  Population Membrane Permeable-Phenotype (%): 5%
  Population Mitochondria Different-Phenotype (%): 28%
  Population Mitotic Cells (%): 85%
  Population Normal (%): 88%
  Population Pyknosed Nuclei (%): 5%
  Population Tubulin-Different-Phenotype (%): 19%
  Total Cell Count: 111
[3]
  Population Apoptotic (%): 60%
  Population Fragmented Nuclei (%): 6%
  Population Healthy Nuclei (%): 88%
  Population Hoechst High Intensity Objects (%): 1%
  Population Membrane Permeable-Phenotype (%): 8%
  Population Mitochondria Different-Phenotype (%): 22%
  Population Mitotic Cells (%): 40%
  Population Normal (%): 98%
  Population Pyknosed Nuclei (%): 5%
  Population Tubulin-Different-Phenotype (%): 26%
  Total Cell Count: 158
[4]
  Population Apoptotic (%): 16%
  Population Fragmented Nuclei (%): 9%
  Population Healthy Nuclei (%): 84%
  Population Hoechst High Intensity Objects (%): 12%
  Population Membrane Permeable-Phenotype (%): 6%
  Population Mitochondria Different-Phenotype (%): 31%
  Population Mitotic Cells (%): 83%
  Population Normal (%): 87%
  Population Pyknosed Nuclei (%): 6%
  Population Tubulin-Different-Phenotype (%): 41%
  Total Cell Count: 153
[5]
  Population Apoptotic (%): 27%
  Population Fragmented Nuclei (%): 1%
  Population Healthy Nuclei (%): 94%
  Population Hoechst High Intensity Objects (%): 1%
  Population Membrane Permeable-Phenotype (%): 7%
  Population Mitochondria Different-Phenotype (%): 25%
  Population Mitotic Cells (%): 72%
  Population Normal (%): 98%
  Population Pyknosed Nuclei (%): 4%
  Population Tubulin-Different-Phenotype (%): 24%
  Total Cell Count: 260
[6]
  Population Apoptotic (%): 14%
  Population Fragmented Nuclei (%): 3%
  Population Healthy Nuclei (%): 92%
  Population Hoechst High Intensity Objects (%): 6%
  Population Membrane Permeable-Phenotype (%): 3%
  Population Mitochondria Different-Phenotype (%): 24%
  Population Mitotic Cells (%): 85%
  Population Normal (%): 93%
  Total Cell Count: 121
[7]
  Population Apoptotic (%): 27%
  Population Fragmented Nuclei (%): 3%
  Population Healthy Nuclei (%): 91%
  Population Hoechst High Intensity Objects (%): 4%
  Population Membrane Permeable-Phenotype (%): 5%
  Population Mitochondria Different-Phenotype (%): 12%
  Population Mitotic Cells (%): 72%
  Population Normal (%): 95%
  Population Pyknosed Nuclei (%): 4%
  Population Tubulin-Different-Phenotype (%): 28%
  Total Cell Count: 173
[8]
  Population Apoptotic (%): 21%
  Population Fragmented Nuclei (%): 5%
  Population Healthy Nuclei (%): 81%
  Population Hoechst High Intensity Objects (%): 9%
  Population Membrane Permeable-Phenotype (%): 13%
  Population Mitochondria Different-Phenotype (%): 40%
  Population Mitotic Cells (%): 78%
  Population Normal (%): 90%
  Population Pyknosed Nuclei (%): 12%
  Population Tubulin-Different-Phenotype (%): 46%
  Total Cell Count: 141

## C=CC(=O)Nc1cccc(Sc2nc(Nc3ccc(N4CCN(C)CC4)cc3)ncc2Cl)c1
[1]
  Population Apoptotic (%): 99%
  Population Fragmented Nuclei (%): 5%
  Population Healthy Nuclei (%): 3%
  Population Hoechst High Intensity Objects (%): 10%
  Population Membrane Permeable-Phenotype (%): 100%
  Population Mitochondria Different-Phenotype (%): 100%
  Population Mitotic Cells (%): 0%
  Population Normal (%): 89%
  Population Pyknosed Nuclei (%): 91%
  Population Tubulin-Different-Phenotype (%): 100%
  Total Cell Count: 197
[2]
  Population Apoptotic (%): 95%
  Population Fragmented Nuclei (%): 16%
  Population Healthy Nuclei (%): 11%
  Population Hoechst High Intensity Objects (%): 14%
  Population Mitotic Cells (%): 5%
  Population Normal (%): 85%
  Population Pyknosed Nuclei (%): 71%
  Total Cell Count: 119
[3]
  Population Apoptotic (%): 28%
  Population Fragmented Nuclei (%): 5%
  Population Healthy Nuclei (%): 83%
  Population Hoechst High Intensity Objects (%): 1%
  Population Membrane Permeable-Phenotype (%): 32%
  Population Mitochondria Different-Phenotype (%): 11%
  Population Mitotic Cells (%): 71%
  Population Normal (%): 98%
  Population Pyknosed Nuclei (%): 10%
  Population Tubulin-Different-Phenotype (%): 25%
  Total Cell Count: 175
[4]
  Population Apoptotic (%): 44%
  Population Fragmented Nuclei (%): 8%
  Population Healthy Nuclei (%): 82%
  Population Hoechst High Intensity Objects (%): 14%
  Population Membrane Permeable-Phenotype (%): 25%
  Population Mitochondria Different-Phenotype (%): 10%
  Population Mitotic Cells (%): 55%
  Population Normal (%): 85%
  Population Pyknosed Nuclei (%): 8%
  Population Tubulin-Different-Phenotype (%): 33%
  Total Cell Count: 115
[5]
  Population Apoptotic (%): 96%
  Population Fragmented Nuclei (%): 10%
  Population Hoechst High Intensity Objects (%): 7%
  Population Mitochondria Different-Phenotype (%): 96%
  Population Mitotic Cells (%): 3%
  Population Normal (%): 92%
  Population Pyknosed Nuclei (%): 50%
  Total Cell Count: 237
[6]
  Population Apoptotic (%): 100%
  Population Fragmented Nuclei (%): 21%
  Population Healthy Nuclei (%): 38%
  Population Hoechst High Intensity Objects (%): 15%
  Population Membrane Permeable-Phenotype (%): 100%
  Population Mitochondria Different-Phenotype (%): 100%
  Population Mitotic Cells (%): 0%
  Population Normal (%): 84%
  Population Pyknosed Nuclei (%): 40%
  Population Tubulin-Different-Phenotype (%): 100%
  Total Cell Count: 127
[7]
  Population Apoptotic (%): 42%
  Population Fragmented Nuclei (%): 6%
  Population Healthy Nuclei (%): 82%
  Population Hoechst High Intensity Objects (%): 1%
  Population Membrane Permeable-Phenotype (%): 24%
  Population Mitochondria Different-Phenotype (%): 13%
  Population Mitotic Cells (%): 57%
  Population Normal (%): 98%
  Population Pyknosed Nuclei (%): 11%
  Population Tubulin-Different-Phenotype (%): 18%
  Total Cell Count: 158
[8]
  Population Apoptotic (%): 72%
  Population Fragmented Nuclei (%): 7%
  Population Hoechst High Intensity Objects (%): 12%
  Population Membrane Permeable-Phenotype (%): 23%
  Population Mitochondria Different-Phenotype (%): 15%
  Population Mitotic Cells (%): 27%
  Population Normal (%): 87%
  Population Pyknosed Nuclei (%): 9%
  Population Tubulin-Different-Phenotype (%): 22%
  Total Cell Count: 103

## CC(C)Oc1ccccc1C(=O)Nc1ccccc1C(=O)Nc1cccc(S(=O)(=O)C(F)(F)F)c1
[1]
  Population Apoptotic (%): 47%
  Population Fragmented Nuclei (%): 14%
  Population Healthy Nuclei (%): 67%
  Population Hoechst High Intensity Objects (%): 11%
  Population Membrane Permeable-Phenotype (%): 4%
  Population Mitochondria Different-Phenotype (%): 61%
  Population Mitotic Cells (%): 52%
  Population Normal (%): 88%
  Population Pyknosed Nuclei (%): 18%
  Population Tubulin-Different-Phenotype (%): 55%
  Total Cell Count: 120
[2]
  Population Apoptotic (%): 33%
  Population Fragmented Nuclei (%): 20%
  Population Healthy Nuclei (%): 74%
  Population Hoechst High Intensity Objects (%): 5%
  Population Membrane Permeable-Phenotype (%): 10%
  Population Mitochondria Different-Phenotype (%): 45%
  Population Mitotic Cells (%): 66%
  Population Normal (%): 94%
  Population Pyknosed Nuclei (%): 6%
  Population Tubulin-Different-Phenotype (%): 37%
  Total Cell Count: 62
[3]
  Population Apoptotic (%): 68%
  Population Fragmented Nuclei (%): 14%
  Population Healthy Nuclei (%): 61%
  Population Hoechst High Intensity Objects (%): 8%
  Population Membrane Permeable-Phenotype (%): 95%
  Population Mitochondria Different-Phenotype (%): 61%
  Population Mitotic Cells (%): 32%
  Population Normal (%): 91%
  Population Pyknosed Nuclei (%): 24%
  Total Cell Count: 142
[4]
  Population Apoptotic (%): 90%
  Population Fragmented Nuclei (%): 17%
  Population Healthy Nuclei (%): 71%
  Population Hoechst High Intensity Objects (%): 4%
  Population Membrane Permeable-Phenotype (%): 97%
  Population Mitochondria Different-Phenotype (%): 92%
  Population Mitotic Cells (%): 10%
  Population Normal (%): 96%
  Population Pyknosed Nuclei (%): 10%
  Population Tubulin-Different-Phenotype (%): 100%
  Total Cell Count: 53
[5]
  Population Apoptotic (%): 55%
  Population Fragmented Nuclei (%): 15%
  Population Healthy Nuclei (%): 71%
  Population Hoechst High Intensity Objects (%): 8%
  Population Membrane Permeable-Phenotype (%): 2%
  Population Mitochondria Different-Phenotype (%): 48%
  Population Mitotic Cells (%): 44%
  Population Normal (%): 91%
  Population Pyknosed Nuclei (%): 13%
  Population Tubulin-Different-Phenotype (%): 48%
  Total Cell Count: 109
[6]
  Population Apoptotic (%): 33%
  Population Fragmented Nuclei (%): 21%
  Population Healthy Nuclei (%): 66%
  Population Hoechst High Intensity Objects (%): 7%
  Population Membrane Permeable-Phenotype (%): 11%
  Population Mitochondria Different-Phenotype (%): 58%
  Population Mitotic Cells (%): 66%
  Population Normal (%): 92%
  Population Pyknosed Nuclei (%): 11%
  Population Tubulin-Different-Phenotype (%): 35%
  Total Cell Count: 57
[7]
  Population Apoptotic (%): 74%
  Population Fragmented Nuclei (%): 23%
  Population Healthy Nuclei (%): 48%
  Population Hoechst High Intensity Objects (%): 6%
  Population Membrane Permeable-Phenotype (%): 92%
  Population Mitochondria Different-Phenotype (%): 74%
  Population Mitotic Cells (%): 25%
  Population Normal (%): 93%
  Population Pyknosed Nuclei (%): 27%
  Population Tubulin-Different-Phenotype (%): 100%
  Total Cell Count: 148
[8]
  Population Apoptotic (%): 100%
  Population Fragmented Nuclei (%): 17%
  Population Healthy Nuclei (%): 56%
  Population Hoechst High Intensity Objects (%): 11%
  Population Membrane Permeable-Phenotype (%): 91%
  Population Mitochondria Different-Phenotype (%): 94%
  Population Mitotic Cells (%): 0%
  Population Normal (%): 88%
  Population Tubulin-Different-Phenotype (%): 98%
  Total Cell Count: 55
[9]
  Population Apoptotic (%): 81%
  Population Fragmented Nuclei (%): 10%
  Population Healthy Nuclei (%): 74%
  Population Hoechst High Intensity Objects (%): 3%
  Population Membrane Permeable-Phenotype (%): 4%
  Population Mitochondria Different-Phenotype (%): 31%
  Population Mitotic Cells (%): 18%
  Population Normal (%): 96%
  Population Pyknosed Nuclei (%): 14%
  Population Tubulin-Different-Phenotype (%): 25%
  Total Cell Count: 109
[10]
  Population Apoptotic (%): 66%
  Population Fragmented Nuclei (%): 22%
  Population Healthy Nuclei (%): 72%
  Population Hoechst High Intensity Objects (%): 7%
  Population Membrane Permeable-Phenotype (%): 18%
  Population Mitochondria Different-Phenotype (%): 48%
  Population Mitotic Cells (%): 33%
  Population Normal (%): 92%
  Population Pyknosed Nuclei (%): 5%
  Population Tubulin-Different-Phenotype (%): 41%
  Total Cell Count: 56
[11]
  Population Apoptotic (%): 77%
  Population Fragmented Nuclei (%): 64%
  Population Healthy Nuclei (%): 19%
  Population Hoechst High Intensity Objects (%): 7%
  Population Membrane Permeable-Phenotype (%): 36%
  Population Mitochondria Different-Phenotype (%): 84%
  Population Mitotic Cells (%): 22%
  Population Normal (%): 93%
  Population Pyknosed Nuclei (%): 15%
  Population Tubulin-Different-Phenotype (%): 93%
  Total Cell Count: 190
[12]
  Population Apoptotic (%): 64%
  Population Fragmented Nuclei (%): 43%
  Population Healthy Nuclei (%): 38%
  Population Hoechst High Intensity Objects (%): 9%
  Population Membrane Permeable-Phenotype (%): 62%
  Population Mitochondria Different-Phenotype (%): 75%
  Population Mitotic Cells (%): 36%
  Population Normal (%): 90%
  Population Pyknosed Nuclei (%): 17%
  Population Tubulin-Different-Phenotype (%): 98%
  Total Cell Count: 64
